In ChEMBL document CHEMBL4699522, “Androsamide, a Cyclic Tetrapeptide from a Marine Nocardiopsis sp., Suppresses Motility of Colorectal Cancer Cells” (J Nat Prod, 2020):
Calls of active or inactive are those of the source. Non-standard residues stand in square brackets, D forms with d. Residues, ends and D or L forms follow the SMILES beside them. NMeTrp(4-OMe) = CN[C@@H](Cc1c[nH]c2cccc(OC)c12)C(=O)O; NMeM = CN[C@@H](CCSC)C(=O)O

Columns and labels:
AGS = experiment: Cytotoxicity against human AGS cells assessed as reduction in cell viability after 48 hrs by MTT assay; type: functional, cell-based
Procedure, shortened: (§1)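 MTT read-out. Cells seeded at (2-3) × 10^3/well, incubated 12 h, then exposed to 3.125–100 μM for 48 h, with MTT added for the final 4 h. Absorbance read at 540 nm. Viability is normalized to DMSO-treated cells. IC50 computed by statistical software. Means ± SEM, n = 3. AGS cells were grown in RPMI, Caco2 and HCT116 in DMEM, all with 10% FBS, at 37 °C and 5% CO2.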

Caco-2 [1] = experiment: Cytotoxicity against human Caco-2 cells assessed as reduction in cell viability after 48 hrs by MTT assay; type: functional, cell-based; procedure, shortened: as §1
HCT-116 [2] = experiment: Cytotoxicity against human HCT-116 cells assessed as reduction in cell viability after 48 hrs by MTT assay; type: functional, cell-based; procedure, shortened: as §1
Caco-2 [3] = experiment: Induction of apoptosis in human Caco-2 cells at 13 to 16 uM after 6 hrs by annexin V-FITC/propidium iodide staining based flow cytometric analysis; type: functional, cell-based; details: dose microM 13-16, time 6.0 hrs
HCT-116 [4] = experiment: Induction of apoptosis in human HCT-116 cells at 21 to 26 uM after 6 hrs by annexin V-FITC/propidium iodide staining based flow cytometric analysis; type: functional, cell-based; details: dose microM 21-26, time 6.0 hrs
Caco-2 [5] = experiment: Inhibition of cell migration in human Caco-2 cells after 6 hrs by K1-Fluo RT fluorescence confocal microscope based transwell assay; type: functional; details: dose microM 0.15-1.3, time 6.0 hrs
Procedure, shortened: (§2)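 Migration through uncoated Boyden chambers. (2.0-2.5) × 10^5 Caco2 cells seeded in medium with 0.2% BSA. The lower chamber holds 0.2% BSA medium plus 10 μg/mL fibronectin as chemoattractant. Treated at 0.15, 0.65 or 1.3 μM for 6 h at 37 °C. Migrated cells fixed, Diff-Quick stained and counted in five random fields by confocal microscopy. Expressed relative to DMSO control; triplicate.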

Caco-2 [6] = experiment: Inhibition of cell migration in human Caco-2 cells at 1.3 uM after 6 hrs by K1-Fluo RT fluorescence confocal microscope based transwell assay relative to control; type: functional; procedure, shortened: as §2
Caco-2 [7] = experiment: Inhibition of cell migration in human Caco-2 cells after 24 hrs by fluorescence microscope based Boyden-Chamber cell migration assay; type: functional; details: dose microM 0.15-1.3, time 24.0 hrs
Procedure, shortened: (§3)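 Boyden chambers coated with 1% gelatin. Caco2 seeded at 2.5 × 10^6 cells/mL in 0.2% BSA medium; the lower chamber has 0.2% BSA medium with 10 μg/mL fibronectin. Exposed to 0.15, 0.65 or 1.3 μM for 24 h at 37 °C. Invaded cells fixed, Diff-Quick stained and counted in five random fields by fluorescence microscopy. Expressed relative to DMSO control; three replicates.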

Caco-2 [8] = experiment: Inhibition of cell migration in human Caco-2 cells at 1.3 uM after 24 hrs by fluorescence microscope based Boyden-Chamber cell migration assay relative to control; type: functional; procedure, shortened: as §3
Caco-2 [9] = experiment: Inhibition of epithelial-mesenchymal transition in human Caco-2 cells assessed as increase in E-cadherin mRNA expression after 24 hrs by qRT-PCR analysis; type: functional, cell-based; details: dose microM 0.65-1.3, time 24.0 hrs
Procedure, shortened: (§4)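 Caco2 treated 24 h at 0.65 or 1.3 μM. Total RNA isolated, and 1 μg reverse-transcribed. Quantified by SYBR green real-time PCR. Fold change derived from cycle-threshold values, normalized to GAPDH, and compared with DMSO-treated cells. Means ± SEM, n = 3.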

Caco-2 [10] = experiment: Inhibition of epithelial-mesenchymal transition in human Caco-2 cells assessed as decrease in N-cadherin mRNA expression after 24 hrs by qRT-PCR analysis; type: functional, cell-based; details: dose microM 0.65-1.3, time 24.0 hrs; procedure, shortened: as §4
Caco-2 [11] = experiment: Inhibition of epithelial-mesenchymal transition in human Caco-2 cells assessed as decrease in vimentin mRNA expression after 24 hrs by qRT-PCR analysis; type: functional, cell-based; details: dose microM 0.65-1.3, time 24.0 hrs; procedure, shortened: as §4
Caco-2 [12] = experiment: Inhibition of epithelial-mesenchymal transition in human Caco-2 cells assessed as decrease in Snail mRNA expression at 0.65 to 1.3 uM after 24 hrs by qRT-PCR analysis; type: functional, cell-based; details: dose microM 0.65-1.3, time 24.0 hrs; procedure, shortened: as §4
Caco-2 [13] = experiment: Inhibition of epithelial-mesenchymal transition in human Caco-2 cells assessed as decrease in Slug mRNA expression at 0.65 to 1.3 uM after 24 hrs by qRT-PCR analysis; type: functional, cell-based; details: dose microM 0.65-1.3, time 24.0 hrs; procedure, shortened: as §4
Caco-2 [14] = experiment: Inhibition of epithelial-mesenchymal transition in human Caco-2 cells assessed as decrease in Twist mRNA expression at 0.65 to 1.3 uM after 24 hrs by qRT-PCR analysis; type: functional, cell-based; details: dose microM 0.65-1.3, time 24.0 hrs; procedure, shortened: as §4
Caco-2 [15] = experiment: Inhibition of epithelial-mesenchymal transition in human Caco-2 cells assessed as decrease in ZEB1 mRNA expression at 0.65 to 1.3 uM after 24 hrs by qRT-PCR analysis; type: functional, cell-based; details: dose microM 0.65-1.3, time 24.0 hrs; procedure, shortened: as §4
Caco-2 [16] = experiment: Inhibition of epithelial-mesenchymal transition in human Caco-2 cells assessed as decrease in ZEB2 mRNA expression at 0.65 to 1.3 uM after 24 hrs by qRT-PCR analysis; type: functional, cell-based; details: dose microM 0.65-1.3, time 24.0 hrs; procedure, shortened: as §4
Caco-2 [17] = experiment: Inhibition of epithelial-mesenchymal transition in human Caco-2 cells assessed as increase in E-cadherin protein expression at 0.65 to 1.3 uM after 24 hrs by Western blot analysis; type: functional, cell-based; details: dose microM 0.65-1.3, time 24.0 hrs
Procedure, shortened: (§5)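 2 × 10^5 Caco2 cells per well treated 24 h at nontoxic concentrations. Lysates separated by SDS-PAGE and probed with primary antibodies, then HRP-conjugated secondaries. Luminescence band densities normalized to α-tubulin and compared with DMSO-treated cells. Means ± SEM, n = 3.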

Caco-2 [18] = experiment: Inhibition of epithelial-mesenchymal transition in human Caco-2 cells assessed as decrease in N-cadherin protein expression at 0.65 to 1.3 uM after 24 hrs by Western blot analysis; type: functional, cell-based; details: dose microM 0.65-1.3, time 24.0 hrs; procedure, shortened: as §5
Caco-2 [19] = experiment: Inhibition of epithelial-mesenchymal transition in human Caco-2 cells assessed as decrease in Snail protein expression at 0.65 to 1.3 uM after 24 hrs by Western blot analysis; type: functional, cell-based; details: dose microM 0.65-1.3, time 24.0 hrs; procedure, shortened: as §5
Caco-2 [20] = experiment: Inhibition of epithelial-mesenchymal transition in human Caco-2 cells assessed as decrease in Twist protein expression at 0.65 to 1.3 uM after 24 hrs by Western blot analysis; type: functional, cell-based; details: dose microM 0.65-1.3, time 24.0 hrs; procedure, shortened: as §5
Caco-2 [21] = experiment: Inhibition of cell motility in human Caco-2 cells assessed as reduction in CAPN1 mRNA expression at 0.65 to 1.3 uM by RT2 Profiler PCR Array; type: functional, cell-based; details: dose microM 0.65-1.3
Caco-2 [22] = experiment: Inhibition of cell motility in human Caco-2 cells assessed as reduction in RAC2 mRNA expression at 0.65 to 1.3 uM by RT2 Profiler PCR Array; type: functional, cell-based; details: dose microM 0.65-1.3

Q: `CC[C@H](C)[C@@H]1NC(=O)[C@H]([C@@H](C)O)NC(=O)[C@H](Cc2c[nH]c3cccc(OC)c23)N(C)C(=O)[C@H](CCSC)N(C)C1=O` (cyclo(I[NMeM][NMeTrp(4-OMe)]T)) was tested. Which Activity (AGS) did it give?
A: Its Activity is “Dose-dependent effect”.

Q: And the IC50 (AGS)?
A: Its IC50 is 18 µM.

Q: And the Activity (Caco-2 [1])?
A: Its Activity is “Dose-dependent effect”.

Q: What about the IC50 (Caco-2 [1]; Caco-2, 48 h) of the same molecule?
A: The IC50 was 13 µM.

Q: What about the Activity (HCT-116 [2]) of the same molecule?
A: Its Activity is “Dose-dependent effect”.

Q: And the IC50 (HCT-116 [2]; HCT-116, 48 h)?
A: Its IC50 is 21 µM.

Q: And the Activity (Caco-2 [3])?
A: Its Activity is “Active”.

Q: And the Activity (HCT-116 [4])?
A: The Activity was “Active”.

Q: What about the inhibition (Caco-2 [5]) of the same molecule?
A: The inhibition was “Dose-dependent effect”.

Q: And the inhibition at 1.3 µM (Caco-2 [6])?
A: The inhibition at 1.3 µM was 50%.

Q: And the inhibition (Caco-2 [7])?
A: Its inhibition is “Dose-dependent effect”.

Q: What about the inhibition at 1.3 µM (Caco-2 [8]) of the same molecule?
A: The inhibition at 1.3 µM was 45%.

Q: What about the inhibition (Caco-2 [9]) of the same molecule?
A: The inhibition was “Dose-dependent effect”.

Q: What about the inhibition (Caco-2 [10]) of the same molecule?
A: The inhibition was “Dose-dependent effect”.

Q: And the inhibition (Caco-2 [11])?
A: Its inhibition is “Dose-dependent effect”.

Q: What about the inhibition (Caco-2 [12]) of the same molecule?
A: Its inhibition is “Active”.

Q: And the inhibition (Caco-2 [13])?
A: Its inhibition is “Active”.

Q: And the inhibition (Caco-2 [14])?
A: The inhibition was “Active”.

Q: What about the inhibition (Caco-2 [15]) of the same molecule?
A: Its inhibition is “Active”.

Q: What about the inhibition (Caco-2 [16]) of the same molecule?
A: Its inhibition is “Active”.

Q: What about the inhibition (Caco-2 [17]) of the same molecule?
A: The inhibition was “Active”.

Q: And the inhibition (Caco-2 [18])?
A: Its inhibition is “Active”.

Q: And the inhibition (Caco-2 [19])?
A: Its inhibition is “Active”.

Q: And the inhibition (Caco-2 [20])?
A: The inhibition was “Active”.

Q: What about the inhibition (Caco-2 [21]) of the same molecule?
A: The inhibition was “Active”.

Q: And the inhibition (Caco-2 [22])?
A: The inhibition was “Active”.
